ChEMBL document CHEMBL1155539, “Discovery of 4-[1-[([1-[4-(trifluoromethyl)benzyl]-1H-indol-7-yl]carbonyl)amino]cyclopropyl]benzoic acid (MF-766), a highly potent and selective EP4 antagonist for treating inflammatory pain” (Bioorg Med Chem Lett, 2010)

Key:
[1] = biological target: T1, Prostaglandin E2 receptor EP3 subtype (Homo sapiens, UniProt P43115); test: Displacement of [3H]PGE2 from human prostanoid EP3 receptor expressed in HEK293-EBNA cells after 60 mins by scintillation counting; type: cell-based
T1 sequence (P43115 whole entry): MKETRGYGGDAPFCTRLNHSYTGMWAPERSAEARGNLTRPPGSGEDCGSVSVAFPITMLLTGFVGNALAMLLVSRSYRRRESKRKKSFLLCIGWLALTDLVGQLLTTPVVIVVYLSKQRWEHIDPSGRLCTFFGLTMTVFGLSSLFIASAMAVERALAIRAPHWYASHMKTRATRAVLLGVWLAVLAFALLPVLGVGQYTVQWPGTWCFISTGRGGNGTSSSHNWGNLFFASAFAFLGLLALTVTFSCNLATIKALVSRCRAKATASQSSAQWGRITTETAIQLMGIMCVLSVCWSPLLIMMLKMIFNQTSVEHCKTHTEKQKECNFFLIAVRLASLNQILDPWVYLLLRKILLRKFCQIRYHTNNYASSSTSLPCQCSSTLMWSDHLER

Rattus norvegicus [2] = test: Antiinflammatory activity in rat assessed as inhibition of complete Freund's adjuvant-induced paw swelling administered daily once 9 days after adjuvant challenge measured on day 18; type: functional; conditions: read-out: ED50
How it was run: (§1)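 Rat adjuvant-induced arthritis model with daily dosing in mg/kg/day. Dose groups were 0, 0.001, 0.01, 0.1 and 1 mg/kg, plus a non-AIA control group. Primary and secondary paw swelling were scored as % inhibition relative to vehicle-treated arthritic rats, and ED50 was estimated from the dose–response.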

[3] = biological target: Prostaglandin E2 receptor EP2 subtype (Homo sapiens, UniProt P43116); test: Displacement of [3H]PGE2 from human prostanoid EP2 receptor expressed in HEK293-EBNA cells after 60 mins by scintillation counting; type: cell-based
Chain of Prostaglandin E2 receptor EP2 subtype (P43116 whole entry): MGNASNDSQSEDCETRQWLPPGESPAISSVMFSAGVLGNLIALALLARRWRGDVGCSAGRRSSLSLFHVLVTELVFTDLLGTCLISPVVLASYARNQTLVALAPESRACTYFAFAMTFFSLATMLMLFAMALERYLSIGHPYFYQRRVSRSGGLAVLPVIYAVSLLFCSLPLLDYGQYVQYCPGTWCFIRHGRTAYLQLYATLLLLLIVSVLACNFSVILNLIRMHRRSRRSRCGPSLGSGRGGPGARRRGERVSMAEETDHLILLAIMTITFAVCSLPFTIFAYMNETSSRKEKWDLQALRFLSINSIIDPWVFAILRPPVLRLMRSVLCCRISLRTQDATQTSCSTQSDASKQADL

[4] = AUC (0 to 24 hrs) in Sprague-Dawley rat at 20 mg/kg, po; type: ADME, organism-based; set-up: time < 24 hr, dose 20 mg/kg, route oral; conditions: plasma
How it was run: (§2)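 Sprague-Dawley rats dosed iv at 5 mg/kg and po at 20 mg/kg. The iv group was n = 2 males given the free acid in 60% PEG 200 at 1 mL/kg. PK parameters were derived from plasma levels.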

Hepatocyte [5] = test: Oxidative metabolism in human hepatocytes assessed as protein covalent binding after 2 hrs; type: ADME, cell-based
How it was run: (§3)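 [3H]-labelled compound incubated with fresh rat or human hepatocytes for 2 h. Covalent protein binding was expressed as pmol-equiv/mg protein, and samples were checked for tritium loss by HPLC with radiometric detection.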

Thromboxane A2 receptor = biological target: T2, Thromboxane A2 receptor (Homo sapiens, UniProt P21731); test: Displacement of [3H]SQ-29548 from human prostanoid TP receptor expressed in HEK293-EBNA cells after 60 mins by scintillation counting; type: cell-based
T2 sequence (P21731 whole entry): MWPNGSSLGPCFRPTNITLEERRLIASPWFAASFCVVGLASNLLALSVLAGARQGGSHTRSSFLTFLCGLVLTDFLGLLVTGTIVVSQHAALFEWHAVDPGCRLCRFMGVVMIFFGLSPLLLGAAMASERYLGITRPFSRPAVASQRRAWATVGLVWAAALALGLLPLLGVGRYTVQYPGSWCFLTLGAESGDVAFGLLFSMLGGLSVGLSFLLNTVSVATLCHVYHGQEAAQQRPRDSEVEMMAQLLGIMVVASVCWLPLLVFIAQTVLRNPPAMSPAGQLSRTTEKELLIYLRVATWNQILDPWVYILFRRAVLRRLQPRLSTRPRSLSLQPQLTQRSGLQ

[6] = Drug level in complete Freund's adjuvant challenged rat administered daily once 9 days after adjuvant challenge measured on day 18 after 24 hrs post dose; type: ADME, organism-based; conditions: in vivo, read-out: Drug uptake
How it was run: (§4)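 In a separate rat AIA experiment with daily dosing, plasma drug levels were measured 2 h and 24 h after the final dose.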

[7] = Elimination half life in Beagle dog at 1 mg/kg, iv and 4 mg/kg, po; conditions: in vivo, read-out: beta t1/2 (converted)
Rattus norvegicus [8] = test: Antiinflammatory activity in rat assessed as inhibition of complete Freund's adjuvant-induced primary paw swelling administered daily once 9 days after adjuvant challenge measured on day 18; type: functional; how it was run: as §1
[9] = biological target: T3, Prostaglandin E2 receptor EP4 subtype (Homo sapiens, UniProt P35408); test: Antagonist activity at human prostanoid EP4 receptor expressed in HEK293 cells assessed as inhibition of PGE2-induced cAMP accumulation by scintillation proximity assay; type: functional, cell-based
T3 sequence (P35408 whole entry): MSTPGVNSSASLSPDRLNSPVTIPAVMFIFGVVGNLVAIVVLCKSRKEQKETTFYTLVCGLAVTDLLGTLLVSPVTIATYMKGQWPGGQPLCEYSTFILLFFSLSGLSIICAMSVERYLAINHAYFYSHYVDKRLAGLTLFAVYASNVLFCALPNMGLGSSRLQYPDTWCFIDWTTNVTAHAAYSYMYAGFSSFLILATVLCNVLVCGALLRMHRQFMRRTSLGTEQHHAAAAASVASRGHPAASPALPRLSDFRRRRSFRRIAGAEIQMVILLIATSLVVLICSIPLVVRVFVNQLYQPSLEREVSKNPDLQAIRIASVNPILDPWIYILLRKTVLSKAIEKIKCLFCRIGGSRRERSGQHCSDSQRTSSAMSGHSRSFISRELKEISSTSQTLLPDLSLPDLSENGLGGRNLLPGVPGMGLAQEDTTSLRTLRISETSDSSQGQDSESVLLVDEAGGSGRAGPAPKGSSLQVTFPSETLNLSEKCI
How it was run: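 Read-out was inhibition of PGE2-induced cAMP accumulation at EP4. Values are means from at least two independent experiments.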

[10] = Metabolic stability in dog hepatocytes; type: ADME, cell-based, Canis lupus familiaris, Hepatocyte
[11] = Elimination half life in Sprague-Dawley rat at 5 mg/kg, iv and 20 mg/kg, po; type: ADME, organism-based; conditions: in vivo, read-out: beta t1/2 (converted); how it was run: as §2
Prostacyclin receptor = Prostacyclin receptor (Homo sapiens, UniProt P43119); test: Displacement of [3H]iloprost from human prostanoid IP receptor expressed in HEK293-EBNA cells after 60 mins by scintillation counting; type: cell-based
Chain of Prostacyclin receptor (P43119 whole entry): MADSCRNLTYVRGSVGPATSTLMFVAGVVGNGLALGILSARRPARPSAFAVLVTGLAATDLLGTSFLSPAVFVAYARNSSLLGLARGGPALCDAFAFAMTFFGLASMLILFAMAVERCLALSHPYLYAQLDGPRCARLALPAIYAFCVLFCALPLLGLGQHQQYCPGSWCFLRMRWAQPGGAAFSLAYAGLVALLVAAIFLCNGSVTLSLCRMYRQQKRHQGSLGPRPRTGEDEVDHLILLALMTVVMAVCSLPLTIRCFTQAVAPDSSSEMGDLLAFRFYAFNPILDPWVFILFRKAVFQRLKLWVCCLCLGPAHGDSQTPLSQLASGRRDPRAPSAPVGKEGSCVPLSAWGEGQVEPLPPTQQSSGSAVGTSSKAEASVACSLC

[12] = Plasma clearance in Sprague-Dawley rat at 5 mg/kg, iv and 20 mg/kg, po; type: ADME, organism-based; how it was run: as §2
[13] = biological target: T3, Prostaglandin E2 receptor EP4 subtype; test: Antagonist activity at human prostanoid EP4 receptor expressed in HEK293 cells assessed as inhibition of PGE2-induced cAMP accumulation by scintillation proximity assay in presence of 10% human serum; type: functional, cell-based
Canis familiaris [14] = test: AUC (0 to 24 hrs) in Beagle dog at 4 mg/kg, po; conditions: in vivo
[15] = biological target: T3, Prostaglandin E2 receptor EP4 subtype; test: Displacement of [3H]PGE2 from human prostanoid EP4 receptor expressed in HEK293-EBNA cells after 60 mins by scintillation counting; type: cell-based
[16] = biological target: T3, Prostaglandin E2 receptor EP4 subtype; test: Antagonist activity at prostanoid EP4 receptor in human whole blood assessed as inhibition of TNF-alpha-induced IP-10 release in presence EP4 agonist L-000902688; type: functional, tissue-based
Rattus norvegicus [17] = test: Antiinflammatory activity in rat assessed as inhibition of complete Freund's adjuvant-induced secondary paw swelling administered daily once 9 days after adjuvant challenge measured on day 18; type: functional; how it was run: as §1
Rattus norvegicus [18] = test: Antiinflammatory activity in rat assessed as inhibition of complete Freund's adjuvant-induced primary paw swelling at 0.001 to 1 mg/kg administered daily once 9 days after adjuvant challenge measured on day 18; type: functional; set-up: scale not given: the % may be the effect or the level left; conditions: dose mg/kg 0.001-1; how it was run: as §1
Hepatocyte [19] = test: Metabolic stability in human hepatocytes; type: ADME, cell-based
Hepatocyte [20] = test: Oxidative metabolism in rat hepatocytes assessed as protein covalent binding after 2 hrs; type: ADME, cell-based; how it was run: as §3
[21] = Drug level in complete Freund's adjuvant challenged rat administered daily once 9 days after adjuvant challenge measured on day 18 after 2 hrs post dose; type: ADME, organism-based; conditions: in vivo, read-out: Drug uptake; how it was run: as §4
Hepatocyte [22] = test: Metabolic stability in rat hepatocytes; type: ADME, cell-based
Canis familiaris [23] = test: Bioavailability in Beagle dog at 1 mg/kg, iv and 4 mg/kg, po; conditions: in vivo
[24] = biological target: T3, Prostaglandin E2 receptor EP4 subtype; test: Displacement of [3H]PGE2 from human prostanoid EP4 receptor expressed in HEK293-EBNA cells after 60 mins by scintillation counting in presence of 10% human serum; type: cell-based

SMILES: O=C(O)c1ccc(C2(NC(=O)c3cccc4ccn(Cc5ccc(C(F)(F)F)cc5)c34)CC2)cc1
- Ki [1]: 7.4 µM
- ED50 (Rattus norvegicus [2]): 0.004 mg/kg/day
- Ki [3]: 8 µM
- AUC(0-t) at 24 h [4]: 150 µM·h
- Activity (Hepatocyte [5]): 50 pmolequiv/mg
- Ki (Thromboxane A2 receptor): 6.7 µM
- concentration at 24 h [6]: 3.1 nM
- half-life [7]: 156 min
- ED100 (Rattus norvegicus [8]): 0.025 mg/kg/day
- IC50 [9]: 1.3 nM
- Stability [10]: Stable
- half-life [11]: 276 min
- Ki (Prostacyclin receptor): > 22 µM
- clearance [12]: 3.7 mL/min/kg
- IC50 [13]: 1.8 nM
- AUC (Canis familiaris [14]): 15 µM·h
- Ki [15]: 0.23 nM
- IC50 [16]: 9.5 nM
- ED100 (Rattus norvegicus [17]): 0.025 mg/kg/day
- Activity (Rattus norvegicus [18]): 70%
- Stability (Hepatocyte [19]): Stable
- Activity (Hepatocyte [20]): 61 pmolequiv/mg
- concentration at 2 h [21]: 28 nM
- Stability (Hepatocyte [22]): Stable
- F (Canis familiaris [23]): 74%
- Ki [24]: 0.34 nM
